The structures appear in SMILES notation. Activity calls are given as the source filed them. The rule behind the calls is not given here.

Test [1] concerns the target T1, Leukotriene A-4 hydrolase (Homo sapiens, UniProt P09960).
T1 sequence (P09960 whole entry): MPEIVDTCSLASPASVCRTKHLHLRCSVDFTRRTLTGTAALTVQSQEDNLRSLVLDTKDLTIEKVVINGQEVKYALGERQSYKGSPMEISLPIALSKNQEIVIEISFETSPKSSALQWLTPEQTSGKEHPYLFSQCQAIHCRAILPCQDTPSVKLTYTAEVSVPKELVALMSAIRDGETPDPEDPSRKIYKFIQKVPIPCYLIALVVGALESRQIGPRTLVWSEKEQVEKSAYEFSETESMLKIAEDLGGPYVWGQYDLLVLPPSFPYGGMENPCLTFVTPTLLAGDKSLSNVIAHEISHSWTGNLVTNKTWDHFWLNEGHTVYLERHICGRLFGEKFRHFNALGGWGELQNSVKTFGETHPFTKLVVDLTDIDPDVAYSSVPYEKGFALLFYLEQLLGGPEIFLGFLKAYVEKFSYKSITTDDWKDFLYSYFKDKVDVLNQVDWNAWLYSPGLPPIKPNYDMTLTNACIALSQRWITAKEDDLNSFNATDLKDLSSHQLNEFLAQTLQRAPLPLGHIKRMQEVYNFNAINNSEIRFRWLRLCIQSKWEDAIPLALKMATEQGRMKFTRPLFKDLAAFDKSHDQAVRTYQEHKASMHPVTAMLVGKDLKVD
Nature of the test: Activation of aminopeptidase activity of human recombinant leukotriene A4 hydrolase expressed in Escherichia coli assessed as p-nitroanilide release by spectrophotometry. The method in brief: (§1)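 Recombinant human LTA4H, expressed from a pET 21a construct in E. coli and purified by ammonium sulfate precipitation, anion-exchange and gel filtration. Aminopeptidase activity was read spectrophotometrically as p-nitroanilide released from Ala-pNA. Values are the average of three experiments with standard deviation. Substrate dependence was examined by Lineweaver–Burk analysis to give apparent Km, Vmax, KA, α and β.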

For test [2], the target named is T2, Leukotriene A-4 hydrolase (Homo sapiens) (UniProt P09960).
T2 sequence (whole entry): T1 sequence (P09960 whole entry)
Description: Activation of aminopeptidase activity of human recombinant leukotriene A4 hydrolase expressed in Escherichia coli assessed as p-nitroanilide release at 100 uM by spectrophotometry. The method in brief: as §1

For test [3], the target named is T2, Leukotriene A-4 hydrolase (Homo sapiens). Description: Inhibition of epoxide hydrolase activity of human recombinant leukotriene A4 hydrolase expressed in Escherichia coli assessed as LTB4 production at 100 uM by RP-HPLC.
The target in test [4] is T1, Leukotriene A-4 hydrolase. Nature of the test: Inhibition of aminopeptidase activity of human recombinant leukotriene A4 hydrolase expressed in Escherichia coli assessed as p-nitroanilide release by spectrophotometry. In short, it runs like this:
as §1

Test [5] deals with T2, Leukotriene A-4 hydrolase (Homo sapiens). Nature of the test: Inhibition of aminopeptidase activity of human recombinant leukotriene A4 hydrolase expressed in Escherichia coli by spectrophotometry in presence of <0.65 mM […]. In short, it runs like this:
as §1

Test [6] has the same target. Nature of the test: Activation of aminopeptidase activity of human recombinant leukotriene A4 hydrolase expressed in Escherichia coli by spectrophotometry in presence of >0.65 mM […]. In short, it runs like this:
as §1

The target in test [7] is T1, Leukotriene A-4 hydrolase. Description: Inhibition of epoxide hydrolase activity of human recombinant leukotriene A4 hydrolase expressed in Escherichia coli assessed as LTB4 production by RP-HPLC.

`COc1ccc(Oc2ccccc2)cc1`: the AC50 in test [1] is 3.39 µM. In addition, the result in test [2] was Active. Besides, the result in test [3] was inactive.

As to `CCCCCOc1ccc(Oc2ccc(O)cc2)cc1`, the IC50 in test [4] is 2.48 µM. Also, the outcome in test [3] was inactive.

For the compound `CCCCOc1ccc(Oc2ccc(O)cc2)cc1`, the IC50 in test [4] is 5.56 µM. For the same compound, in test [3], the outcome was inactive.

Regarding `CCCCOc1ccc(Oc2ccccc2)cc1`, the IC50 in test [4] turned out to be 5.72 µM. For the same compound, in test [3], the result was inactive.

For the compound `CCCOc1ccc(Oc2ccc(O)cc2)cc1`, the IC50 in test [4] is 5.69 µM. The result in test [3] was inactive.

As for `COc1ccc(Oc2ccc(O)cc2)cc1`, the AC50 in test [1] came to 17 µM. Also, the result in test [2] was Active. Besides, the result in test [3] was inactive.

As for `Oc1ccc(Oc2ccccc2)cc1`, in test [1], the half-maximal activity concentration (AC50) was 11.1 µM. For the same compound, the result in test [2] was Active. For the same compound, the outcome in test [3] was inactive.

Turning to `CCOc1ccc(Oc2ccccc2)cc1`, the AC50 in test [1] turned out to be 2.82 µM. In addition, the result in test [2] was Active. The outcome in test [3] was inactive.

Regarding `CCCCCOc1ccc(Oc2ccccc2)cc1`, in test [4], the IC50 turned out to be 4.13 µM. In addition, in test [3], the result was inactive.

In the case of `CCOc1ccc(Oc2ccc(O)cc2)cc1`, the AC50 in test [1] is 14.8 µM. In test [2], the result was Active. Also, the outcome in test [3] was inactive.

As for `CCCOc1ccc(Oc2ccccc2)cc1`, the outcome in test [5] and in test [6] was Active. Further, the result in test [3] was inactive.

In the case of `c1ccc(Oc2ccccc2)cc1` [DIPHENYLETHER], the AC50 in test [1] was determined as 6.01 µM. Also, the outcome in test [2] was Active. Further, the outcome in test [3] was inactive.

For `NCCOc1ccc(Oc2ccccc2)cc1`, the IC50 in test [4] turned out to be 0.228 µM; in test [7], 0.035 µM.

These data come from ChEMBL document CHEMBL1152166, “Activation and inhibition of leukotriene A4 hydrolase aminopeptidase activity by diphenyl ether and derivatives” (Bioorg Med Chem Lett, 2008).
